Published values from different studies.
Compare with care: the assays were run in different laboratories.
Target: Mitogen-activated protein kinase 7 (MAPK7, Homo sapiens, UniProt Q13164)

For `CNC(=O)[C@@H]1CC[C@@H](n2c(-c3ccc4cnccc4c3)nc3ccc(C(=O)NCc4cccc(C(N)=O)c4)cc32)C1`, the remaining binding was 100% (binding, competition with immobilised ligand; 1 µM).
`CCN1CCN(Cc2ccc(C(=O)Nc3ccc(C)c(Oc4ccc5c(c4)CC(=O)N5)c3)cc2C(F)(F)F)CC1` gave a remaining binding of 100% (binding, competition with immobilised ligand; 1 µM).
`F[C@@H]1CCN(c2nccc(-c3cnn4ncccc34)n2)C1` has a remaining binding of 100% (binding; 1 µM).
`FC(F)(F)Oc1cccc(-c2cnc3ccc(-c4ccncc4)nn23)c1` has a remaining binding of 99% (cell-free assay, competition with immobilised ligand; 5 µM).
With `c1cnn2ncc(-c3ccnc(N4CCC45COC5)n3)c2c1` the remaining binding was 87% (binding; 1 µM).
The remaining binding of `O=C(c1ccc(Nc2ncc(Cl)c(-c3cc4ccccc4s3)n2)cc1)N1CCC(N2CCCC2)CC1` is reported as 60% (binding, competition with immobilised ligand; 1 µM).
The remaining binding of `C[C@@H]1CCN(c2nccc(-c3cnn4ncccc34)n2)C1` is reported as 100% (binding; 1 µM).
For `Cc1cnc(Nc2ccc(C(=O)N3CCC(N4CCCC4)CC3)cc2)nc1-c1cc2ccccc2s1`, the remaining binding was 21% (binding, competition with immobilised ligand; 1 µM).
The remaining binding of `C[C@@]1(Cc2ccc(C#N)cc2)C(=O)N(c2cc(Cl)cc(Cl)c2)c2ncc(C(=O)NC3(c4nc(C5CCC5)no4)CC3)n21` is reported as 100% (cell-free assay, competition with immobilised ligand; 1 µM).
`O=C(NCC1CCOCC1)c1n[nH]cc1NC(=O)c1c(F)cccc1F` has a remaining binding of 90% (binding, competition with immobilised ligand; 1 µM).
`FC(F)(F)c1ccc2c(c1)nc(-c1cccnc1)n2C1CC1` has a remaining binding of 100% (cell-free assay, competition with immobilised ligand; 1 µM).
The remaining binding of `COc1cnc(Nc2cccc(S(N)(=O)=O)c2)nc1N1CCN(c2ccccc2)C(=O)C1` is reported as 100% (binding, competition with immobilised ligand; 1 µM).
`O=C(Nc1cnc(Oc2ccc(F)cc2)nc1)N1CCc2ncccc2[C@@H]1c1ccc(F)cc1` has a remaining binding of 96% (cell-free assay, competition with immobilised ligand; 1 µM).
For `N[C@H]1CCN(c2nccc(-c3cnn4ncccc34)n2)C1`, the remaining binding was 100% (binding; 1 µM).
For `O=C(NS(=O)(=O)c1ccc(NCC2CCOCC2)c([N+](=O)[O-])c1)c1ccc(N2CCN(Cc3ccc(C(F)(F)F)cc3-c3ccc(Cl)cc3)CC2)cc1Oc1cnc2[nH]ccc2c1`, the remaining binding was 100% (cell-free assay, competition with immobilised ligand; 1 µM).
`CN(C)c1ncc(F)c(-c2cnn3ncccc23)n1` has a remaining binding of 99% (binding; 1 µM).
For `CNC(=O)Nc1ccc2c(c1)[C@@]1(CC2)OC(=O)N(CC(=O)N(Cc2ccc(F)cc2)[C@@H](C)C(F)(F)F)C1=O`, the remaining binding was 85% (cell-free assay, competition with immobilised ligand; 1 µM).
`CC1CCCN1c1nccc(-c2cnn3ncccc23)n1` (stereo not shown) has a remaining binding of 100% (binding; 1 µM).
For `COc1ccc2c(O[C@@H]3C[C@H]4C(=O)N[C@]5(C(=O)O)CC5/C=C\CCCCC[C@H](NC(=O)OC5CCCC5)C(=O)N4C3)cc(-c3csc(NC(=O)C(C)C)n3)nc2c1C` (stereo partly shown), the remaining binding was 100% (cell-free assay, competition with immobilised ligand; 1 µM).
The remaining binding of `COc1ncc2cc3ccccc3nc2c1C#N` is reported as 100% (cell-free assay, competition with immobilised ligand; 5 µM).
The remaining binding of `N#Cc1ccc(Nc2ccc3[nH]c(=O)[nH]c3c2)c(Cl)c1` is reported as 100% (cell-free assay, competition with immobilised ligand; 1 µM).
The remaining binding of `O=C(NCCCN1CCOCC1)c1ccc(Nc2ncc(Cl)c(-c3ccc(Cl)s3)n2)cc1` is reported as 28% (binding, competition with immobilised ligand; 1 µM).
